{
  "source": "ChEMBL document CHEMBL1123033",
  "about": "“Synthesis and antiherpes simplex virus activity of 9-[(1,3-dihydroxy-2-propylthio)methyl]guanine” (1985)",
  "key": {"Human alphaherpesvirus 1": {"test_system": "Human alphaherpesvirus 1", "test": "In vitro antiviral and anticellular activity was evaluated against herpes simplex virus HSV-1 (F strain) in vero cells tissue culture", "assay_type": "functional", "conditions": "Human alphaherpesvirus 1, Vero; read-out: ID50 (the source's name)", "in_short": "(§1)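 Plaque reduction assay in Vero cells infected with HSV; cells exposed to the nucleoside analogue. ID50 is the dose giving a 50% drop in plaque count relative to untreated controls.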"}, "Human alphaherpesvirus 2 [1]": {"test_system": "Human alphaherpesvirus 2", "test": "In vitro antiviral and anticellular activity was evaluated against herpes simplex virus HSV-2 (G strain) in vero (HSV-2 G ) cells.", "assay_type": "functional", "conditions": "Human alphaherpesvirus 2, Vero; read-out: ID50 (the source's name)", "in_short": "as §1"}, "Mus musculus [2]": {"test_system": "Mus musculus", "test": "(§2) Mean survival time of HSV-2 induced mortality in mice was determined when the 10 mg/Kg of compound was administered subcutaneously", "assay_type": "functional, organism-based", "in_short": "(§3)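 Mice (female Swiss-Webster, ~20 g) challenged intraperitoneally with 5 × 10^4 PFU HSV-2 strain G (~10 LD50); subcutaneous dosing once daily for 4 days, first dose 24 h after infection, with a saline group run alongside. Mean survival time in days ± standard deviation; probability by Mann-Whitney u-test.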"}, "Mus musculus [3]": {"test_system": "Mus musculus", "test": "Mean survival time of HSV-2 induced mortality in mice was determined when the 30 mg/Kg of compound was administered subcutaneously; NS means not significant", "assay_type": "functional, organism-based", "in_short": "as §3"}, "Mus musculus [4]": {"test_system": "Mus musculus", "test": "Effect of subcutaneous dose at 10 mg/kg on HSV-2 induced mortality in mice; 1/16", "assay_type": "functional", "in_short": "(§4)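 Female Swiss-Webster mice (~20 g) infected intraperitoneally with 5 × 10^4 PFU HSV-2 strain G (~10 LD50), then dosed subcutaneously once daily (24-h intervals) for 4 days starting 24 h post-infection, with a saline group run alongside. Read-out is survivors/total (15–16 mice per group) with percent survivors; probability by Fisher exact test.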"}, "Mus musculus [5]": {"test_system": "Mus musculus", "test": "Effect of subcutaneous dose at 100 mg/kg on HSV-2 induced mortality in mice; 8/15", "assay_type": "functional", "in_short": "as §4"}, "Mus musculus [6]": {"test_system": "Mus musculus", "test": "Effect of subcutaneous dose at 30 mg/kg on HSV-2 induced mortality in mice; 2/16", "assay_type": "functional", "in_short": "as §4"}, "Mus musculus [7]": {"test_system": "Mus musculus", "test": "Effect of subcutaneous dose at 10 mg/kg on HSV-2 induced mortality in mice", "assay_type": "functional", "in_short": "as §4"}, "Mus musculus [8]": {"test_system": "Mus musculus", "test": "Effect of subcutaneous dose at 30 mg/kg on HSV-2 induced mortality in mice", "assay_type": "functional", "in_short": "as §4"}, "Vero": {"test_system": "Vero", "test": "In vitro antiviral and anticellular activity was evaluated against vero cells in tissue culture", "assay_type": "functional", "conditions": "Chlorocebus sabaeus, read-out: ID50 (the source's name)", "in_short": "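Anticellular activity measured by cell proliferation assay in uninfected Vero cells.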"}, "Human betaherpesvirus 5": {"test_system": "Human betaherpesvirus 5", "test": "In vitro antiviral and anticellular activity was evaluated against human cytomegalovirus (HCMV AD 169) in […].", "assay_type": "functional", "conditions": "read-out: ID50 (the source's name)", "in_short": "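Plaque reduction assay in MRC-5 cells infected with HCMV and treated with the nucleoside analogue. ID50 is the dose cutting plaque numbers by 50% versus untreated controls.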"}, "Human alphaherpesvirus 2 [9]": {"test_system": "Human alphaherpesvirus 2", "test": "In vitro antiviral and anticellular activity was evaluated against herpes simplex virus HSV-2 (G strain) in vero cells.", "assay_type": "functional", "conditions": "Human alphaherpesvirus 2, Vero; read-out: ID50 (the source's name)", "in_short": "as §1"}, "Mus musculus [10]": {"test_system": "Mus musculus", "test": "Effect of subcutaneous dose at 10 mg/kg on HSV-2 induced mortality in mice; 7/16", "assay_type": "functional", "in_short": "as §4"}, "Mus musculus [11]": {"test_system": "Mus musculus", "test": "Effect of subcutaneous dose at 3 mg/kg on HSV-2 induced mortality in mice; 4/16", "assay_type": "functional", "in_short": "as §4"}, "Mus musculus [12]": {"test_system": "Mus musculus", "test": "Effect of subcutaneous dose at 30 mg/kg on HSV-2 induced mortality in mice; 12/16", "assay_type": "functional", "in_short": "as §4"}, "Mus musculus [13]": {"test_system": "Mus musculus", "test": "Effect of subcutaneous dose at 3 mg/kg on HSV-2 induced mortality in mice", "assay_type": "functional", "in_short": "as §4"}, "Mus musculus [14]": {"test_system": "Mus musculus", "test": "Effect of subcutaneous dose at 30 mg/kg on HSV-2 induced mortality in mice(value in parentheses denotes probability", "assay_type": "functional", "in_short": "as §4"}, "Mus musculus [15]": {"test_system": "Mus musculus", "test": "as §2", "assay_type": "functional", "in_short": "as §3"}, "Mus musculus [16]": {"test_system": "Mus musculus", "test": "Mean survival time of HSV-2 induced mortality in mice was determined when the 3 mg/Kg of compound was administered subcutaneously; NS means not significant", "assay_type": "functional, organism-based", "in_short": "as §3"}},
  "note": "Activity calls are given as the source filed them. No cut-off for these calls is given here.",
  "data": [
    {"smiles": "Nc1nc(O)c2ncn(C[S+]([O-])C(CO)CO)c2n1", "note": "(centres undefined)", "values": [
      {"measurement": "IC50", "setting": "Human alphaherpesvirus 1", "result": 25, "unit": "µM"}
    ]},
    {"smiles": "Nc1nc(O)c2ncn(CSC(CO)CO)c2n1", "values": [
      {"measurement": "IC50", "setting": "Human alphaherpesvirus 1", "result": 0.9, "unit": "µM"},
      {"measurement": "IC50", "setting": "Human alphaherpesvirus 2 [1]", "result": 8, "unit": "µM"},
      {"measurement": "Mean survival time", "setting": "Mus musculus [2]", "result": "inactive"},
      {"measurement": "Mean survival time", "setting": "Mus musculus [3]", "result": "inactive"},
      {"measurement": "Survivors", "setting": "Mus musculus [4]", "result": 1},
      {"measurement": "Survivors", "setting": "Mus musculus [5]", "result": 8},
      {"measurement": "Survivors", "setting": "Mus musculus [6]", "result": 2},
      {"measurement": "Mean survival time", "setting": "Mus musculus [7]", "result": 9.7, "unit": "days"},
      {"measurement": "Mean survival time", "setting": "Mus musculus [8]", "result": 9.4, "unit": "days"},
      {"measurement": "IC50", "setting": "Vero", "result": 900, "unit": "µM"},
      {"measurement": "IC50", "setting": "Human betaherpesvirus 5", "result": 80, "unit": "µM"}
    ]},
    {"smiles": "Nc1nc(O)c2ncn(CS(=O)(=O)C(CO)CO)c2n1", "values": [
      {"measurement": "IC50", "setting": "Human alphaherpesvirus 1", "result": 40, "unit": "µM"}
    ]},
    {"smiles": "Nc1nc2c(ncn2COCCO)c(=O)[nH]1", "note": "[ACYCLOVIR]", "values": [
      {"measurement": "IC50", "setting": "Human alphaherpesvirus 1", "result": 0.4, "unit": "µM"},
      {"measurement": "IC50", "setting": "Human alphaherpesvirus 2 [9]", "result": 1.5, "unit": "µM"},
      {"measurement": "IC50", "setting": "Vero", "result": 1100, "unit": "µM"},
      {"measurement": "IC50", "setting": "Human betaherpesvirus 5", "result": 100, "unit": "µM"}
    ]},
    {"smiles": "Nc1nc2c(ncn2COC(CO)CO)c(=O)[nH]1", "note": "[GANCICLOVIR]", "values": [
      {"measurement": "IC50", "setting": "Human alphaherpesvirus 1", "result": 0.3, "unit": "µM"},
      {"measurement": "IC50", "setting": "Human alphaherpesvirus 2 [9]", "result": 1.3, "unit": "µM"},
      {"measurement": "Survivors", "setting": "Mus musculus [10]", "result": 7},
      {"measurement": "Survivors", "setting": "Mus musculus [11]", "result": 4},
      {"measurement": "Survivors", "setting": "Mus musculus [12]", "result": 12},
      {"measurement": "Mean survival time", "setting": "Mus musculus [13]", "result": 11.2, "unit": "days"},
      {"measurement": "Mean survival time", "setting": "Mus musculus [14]", "result": 13.8, "unit": "days"},
      {"measurement": "Mean survival time", "setting": "Mus musculus [15]", "result": "<0.001"},
      {"measurement": "Mean survival time", "setting": "Mus musculus [16]", "result": "inactive"},
      {"measurement": "Mean survival time", "setting": "Mus musculus [7]", "result": 12.4, "unit": "days"},
      {"measurement": "IC50", "setting": "Vero", "result": 500, "unit": "µM"},
      {"measurement": "IC50", "setting": "Human betaherpesvirus 5", "result": 6, "unit": "µM"}
    ]}
  ]
}
